Test results: ChEMBL document CHEMBL1153556, “Antiplasmodial activity of [(aryl)arylsulfanylmethyl]Pyridine” (Antimicrob Agents Chemother, 2008)
The source made the active and inactive calls. No cut-off for these calls is given here.

Assays:
Plasmodium falciparum [1] = experiment: Antiplasmodial activity after 48 hrs against chloroquine-sensitive Plasmodium falciparum NF54 by [3H]hypoxanthine uptake; assay type: functional, organism-based
Outline: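 Ring-stage cultures were synchronized with 5% d-sorbitol. At 0.5 to 1% parasitemia they were grown in multiwell plates (200 μl/well) across a range of concentrations, with chloroquine as positive control. After 48 h, [3H]hypoxanthine (0.7 μCi/well) was added and culture continued 48 h. Parasites were washed in PBS, dissolved in 3 N NaOH (37°C, 6 h) and counted by β-counter. IC50 reported as mean ± SEM.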

Plasmodium falciparum [2] = experiment: Antiplasmodial activity as increased heme accumulation after 48 hrs against chloroquine-sensitive Plasmodium falciparum NF54 at 10-100 uM by spectrophotometry; assay type: functional, organism-based
Outline: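 Cultures were exposed to a range of concentrations for 48 h, then pelleted and washed in PBS. Each pellet was solubilized in 1 ml concentrated formic acid. Heme was read at 398 nm (ε = 1.56 × 10^5 M−1 cm−1) and expressed as nmol/mg cell protein.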

Plasmodium falciparum [3] = experiment: Induction of oxidative stress as decreased glutathione after 48 hrs in chloroquine-sensitive Plasmodium falciparum NF54 by TCA assay; assay type: functional, organism-based
Outline: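 Parasites at 4% parasitemia were treated 48 h, then isolated and sonicated in 20 mM ice-cold EDTA. The lysate was deproteinized with equal-volume 10% TCA, and the supernatant mixed with 0.8 M Tris-HCl pH 9 containing 20 mM DTNB. A412 was read against a GSH standard and expressed as % of control.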

Plasmodium falciparum [4] = experiment: Induction of oxidative stress as lipid peroxide formation after 48 hrs in chloroquine-sensitive Plasmodium falciparum NF54; assay type: functional, organism-based
Outline: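 Ring-synchronized culture (4% parasitemia) was treated 48 h, and parasites were isolated and lysed in PBS. Lysate was heated with TCA–thiobarbituric acid in 1 N HCl at 100°C for 15 min, cooled and centrifuged. A535 of the supernatant was read against a tetraethoxypropane standard, expressed as nmol/mg lysate protein.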

Plasmodium falciparum [5] = experiment: Induction of oxidative stress as increased H2O2 formation after 48 hrs in chloroquine-sensitive Plasmodium falciparum NF54 by spectrofluorimetry; assay type: functional, organism-based
Outline: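 Parasites at 4% parasitemia were treated 48 h, then loaded 30 min with 10 μM 2′,7′-dichlorofluorescein diacetate. They were isolated and lysed by mild sonication at 4°C. Dichlorofluorescein fluorescence was read at ex 502/em 523 nm and expressed as intensity/mg lysate protein.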

Plasmodium falciparum [6] = experiment: Induction of oxidative stress as increased hydroxyl radical formation after 48 hrs in chloroquine-sensitive Plasmodium falciparum NF54 by fast blue BB assay; assay type: functional, organism-based
Outline: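 Ring/early-trophozoite culture (2% parasitemia) was grown 48 h with compound plus 20 μl of 25% DMSO as ·OH trap, re-dosed at each daily medium change; a parasite-only control had neither. Isolated parasites were lysed in water, and methanesulfinic acid from the DMSO–·OH reaction was extracted for quantitation.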

Plasmodium yoelii [7] = experiment: Antiplasmodial activity as decreased mitochondrial transmembrane potential after 1 hrs against multi drug-resistant Plasmodium yoelii trophozoite infected Swiss mice (Mus musculus) erythrocytes at 10 uM by JC1 uptake; assay type: functional, organism-based
Plasmodium falciparum [8] = experiment: Antiplasmodial activity after 48 hrs against chloroquine-sensitive Plasmodium falciparum NF54 by [3H]hypoxanthine uptake in presence of PBN; assay type: functional, organism-based
Outline: (§1)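 Cultures at 4% parasitemia received test compound at 40 μM for 48 h, plus the ·OH scavenger PBN (40 mM) or mannitol (10 mM). Growth was read as [3H]hypoxanthine incorporation, β-counting, n = 6, mean ± SEM.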

Plasmodium falciparum [9] = experiment: Antiplasmodial activity after 48 hrs against chloroquine-sensitive Plasmodium falciparum NF54 by [3H]hypoxanthine uptake in presence of mannitol; assay type: functional, organism-based; outline: as §1
Plasmodium falciparum [10] = experiment: Antiplasmodial activity as parasite growth after 24 hrs against chloroquine-sensitive Plasmodium falciparum NF54 infected human B+ erythrocytes at <40 uM 24 hrs preinfection by [3H]hypoxanthine uptake; assay type: functional, organism-based
Outline: (§2)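 Uninfected human B+ RBC at 5% hematocrit were preincubated 24 h in CRPMI with compound up to 40 μM; DMSO served as control. Cells were washed three times, then inoculated with trophozoite-rich parasitized RBC (4 to 5% parasitemia). After one intraerythrocytic cycle, [3H]hypoxanthine (0.7 μCi/well) was added for 24 h. Cells were filter-harvested and counted (cpm), n = 6.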

MCF7 [11] = experiment: Cytotoxicity against human MCF7 cells assessed as cell viability at 10 to 1000 uM after 24 hrs by MTT assay; assay type: cell-based; settings: mcf7, 24 h
Plasmodium yoelii [12] = experiment: Antiplasmodial activity as reduced parasitaemia at day 4 against multi drug-resistant Plasmodium yoelii infected BALB/c mice (Mus musculus) at 10 mg/kg intraperitoneal dose 6 hrs post infection and daily for 3 days by Giemsa stain; assay type: functional; design: scale not given: the % may be the effect or the level left
Outline: (§3)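 BALB/c mice (22 ± 2 g), five per group, infected intraperitoneally on day 0 with 10^5 parasitized RBC of P. yoelii resistant to chloroquine, mefloquine and halofantrine. Dosing was intraperitoneal in groundnut oil (0.2 ml), starting 6 h after inoculation and given once daily on days 0–3. Parasitemia was read on Giemsa thin smears on day 4. Group means gave % suppression [(C−T)/C]×100 against vehicle controls; α-β-arteether served as the positive control.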

Plasmodium yoelii [13] = experiment: Antiplasmodial activity as reduced parasitaemia at day 4 against multi drug-resistant Plasmodium yoelii infected BALB/c mice (Mus musculus) at 25 mg/kg intraperitoneal dose 6 hrs post infection and daily for 3 days by Giemsa stain; assay type: functional; design: scale not given: the % may be the effect or the level left; outline: as §3
Plasmodium yoelii [14] = experiment: Antiplasmodial activity as reduced parasitaemia at day 4 against multi drug-resistant Plasmodium yoelii infected BALB/c mice (Mus musculus) at 50 mg/kg intraperitoneal dose 6 hrs post infection and daily for 3 days by Giemsa stain; assay type: functional; design: scale not given: the % may be the effect or the level left; outline: as §3
[15] = target: T1, Histidine-rich protein PFHRP-II (Plasmodium falciparum) (UniProt P05227); experiment: Inhibition of hemozoin formation after 48 hrs against chloroquine-sensitive Plasmodium falciparum NF54 at 10 to 100 uM by spectrophotometry; assay type: functional
T1 sequence (whole entry): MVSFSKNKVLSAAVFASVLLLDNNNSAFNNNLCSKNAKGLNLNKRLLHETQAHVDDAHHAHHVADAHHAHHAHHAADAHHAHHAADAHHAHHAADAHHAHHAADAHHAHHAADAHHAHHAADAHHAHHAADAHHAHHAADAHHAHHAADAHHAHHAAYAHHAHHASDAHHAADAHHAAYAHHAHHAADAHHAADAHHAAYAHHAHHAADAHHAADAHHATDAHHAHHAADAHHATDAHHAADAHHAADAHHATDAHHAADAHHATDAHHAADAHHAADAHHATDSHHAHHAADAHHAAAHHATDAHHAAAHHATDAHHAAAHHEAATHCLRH
Outline: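 Ring-synchronized culture (5% parasitemia, sorbitol) was treated 48 h across a concentration range. Parasites were saponin-isolated and sonicated, and the pellet washed in 2% SDS. It was digested with proteinase K (2 μg/ml, 37°C overnight), treated with 6 M urea for 3 h, and washed in SDS. Hemozoin was dissolved in 20 mM NaOH/2% SDS and read at 400 nm.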

MCF7 [16] = experiment: Cytotoxicity against human MCF7 cells assessed as cell viability after 24 hrs by MTT assay; assay type: cell-based; settings: MCF7, 24 h
Plasmodium falciparum [17] = experiment: Antiplasmodial activity as parasite invasion after 24 hrs against chloroquine-sensitive Plasmodium falciparum NF54 infected human B+ erythrocytes at <40 uM 24 hrs preinfection by [3H]hypoxanthine uptake; assay type: functional, organism-based; outline: as §2
[18] = target: T2, Histidine-rich protein PFHRP-II (Plasmodium falciparum, UniProt P05227); experiment: Inhibition of hemozoin formation after 48 hrs in chloroquine-sensitive Plasmodium falciparum NF54; assay type: functional
T2 sequence (P05227 whole entry): T1 sequence (whole entry)
Outline: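 P. falciparum NF54 culture (5% parasitemia) was ring-synchronized with 5% d-sorbitol, then exposed to graded drug concentrations for 48 h. Parasites were freed with saponin, sonicated and washed with 2% SDS. The pellet was digested overnight at 37°C with proteinase K (2 μg/ml) in Tris/SDS/CaCl2 and treated with 6 M urea for 3 h. After further SDS washes, hemozoin was dissolved in 20 mM NaOH/2% SDS and read at 400 nm.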

Heme = experiment: Binding affinity to heme by optical difference spectroscopy
Outline: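 Heme in 100 mM acetate buffer pH 5.2 at 25 ± 1°C, 1-cm quartz cell, was titrated with successive additions of compound (5 to 40 μM). Soret and difference spectra were recorded after each addition. KD came from a double-reciprocal plot of 1/ΔA362 against 1/[ligand]; mean ± SEM.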

Plasmodium yoelii [19] = experiment: Inhibition of hemozoin formation after 48 hrs in multi drug-resistant Plasmodium yoelii
[20] = Selectivity index ratio of IC50 for human MCF7 cells to IC50 for chloroquine-sensitive Plasmodium falciparum NF54; assay type: functional
Outline: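 Selectivity index = MCF-7 MTT IC50 divided by P. falciparum NF-54 [3H]hypoxanthine-uptake IC50.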

Plasmodium yoelii [21] = experiment: Antiplasmodial activity as reduced parasitaemia at day 4 against multi drug-resistant Plasmodium yoelii infected BALB/c mice (Mus musculus) at 100 mg/kg intraperitoneal dose 6 hrs post infection and daily for 3 days by Giemsa stain; assay type: functional; design: scale not given: the % may be the effect or the level left; outline: as §3

Compound	IC50 (Plasmodium falciparum [1]) [µM]	Activity (Plasmodium falciparum [3])	Activity (Plasmodium falciparum [4])	Activity (Plasmodium falciparum [5])	Activity (Plasmodium falciparum [6])	Activity (MCF7 [11])	Activity (Plasmodium yoelii [13]) [%]	Activity (Plasmodium yoelii [14]) [%]	Activity [15]	IC50 (MCF7 [16]) [µM]	IC50 [18] [µM]	Kd (Heme) [µM]	IC50 (Plasmodium yoelii [19]) [µM]	further results
COc1ccc(C(Sc2ccc3ccccc3c2)c2cccnc2)cc1 (stereo not drawn)	4	Dose-dependent effect	Dose-dependent effect	Dose-dependent effect	Dose-dependent effect	Non-toxic	65	85	Dose-dependent effect	650	–	–	–	Activity (Plasmodium falciparum [2]): Active; Activity (Plasmodium yoelii [7]): Active; Activity (Plasmodium falciparum [8]): inactive; Activity (Plasmodium falciparum [9]): inactive; Activity (Plasmodium falciparum [10]): inactive; Activity (Plasmodium yoelii [12]): 40%; Activity (Plasmodium falciparum [17]): inactive
CCCCCC[C@H]1C(=O)O[C@H](C)[C@H](NC(=O)c2cccc(NC=O)c2O)C(=O)O[C@@H](C)[C@@H]1OC(=O)CC(C)C	–	–	–	–	–	–	–	–	–	–	–	–	–	Activity (Plasmodium yoelii [7]): Active
COc1ccc(C(Sc2nc3ccccc3s2)c2cccnc2)cc1 (stereo not drawn)	12	–	–	–	–	–	–	–	–	–	35	14	40	–
COc1ccc(C(Sc2ccc(Cl)cc2)c2cccnc2)cc1 (stereo not drawn)	12	–	–	–	–	–	–	–	–	–	40	–	40	–
COc1ccc(C(Sc2ccc(C)cc2)c2cccnc2)cc1 (stereo not drawn)	20	–	–	–	–	–	–	–	–	–	40	12	20	–
COc1ccc(C(Sc2ccccc2)c2cccnc2)cc1 (stereo not drawn)	5	Dose-dependent effect	Dose-dependent effect	Dose-dependent effect	Dose-dependent effect	Non-toxic	30	60	Dose-dependent effect	1000	11	20	18	%max (Plasmodium falciparum [2]): Active; Ratio IC50 [20]: 200; Activity (Plasmodium yoelii [12]): 20%
COc1ccc(C(Sc2ccc(C)cc2)c2ccccn2)cc1 (stereo not drawn)	20	–	–	–	–	–	–	–	–	–	–	–	–	–
COc1ccc(C(Sc2ccccc2C)c2cccnc2)cc1 (stereo not drawn)	8	Dose-dependent effect	Dose-dependent effect	Dose-dependent effect	Dose-dependent effect	Non-toxic	30	50	Dose-dependent effect	1000	16	26	26	Activity (Plasmodium falciparum [2]): Active; Activity (Plasmodium falciparum [10]): inactive; Ratio IC50 [20]: 125; Activity (Plasmodium yoelii [21]): 80%
